Results reported in ChEMBL document CHEMBL1914311, “Sugar-based peptidomimetics inhibit amyloid β-peptide aggregation” (Eur J Med Chem, 2011).
Calls of active or inactive are those of the source. The calls are words filed in the database; no cut-off is given here. Numbered stars: 1 amine (or outer) side, 2 acyl side, 3 side chain; on linkers, the order of the positions; unused ones are H or OH. Square brackets hold non-standard residues; d marks the D form. Peptide text beside a SMILES is read from it. * marks the point of attachment. X1 = O=C(CCOC[C@H]1O[C@@H](OCCCN[*:1])[C@H](O)[C@@H](O)[C@@H]1O)[*:2]; X2 = O=C(CCOC[C@H]1O[C@@H](OCCN[*:1])[C@H](O)[C@@H](O)[C@@H]1O)[*:2]; X3 = O=C(CCOC[C@H]1O[C@H](OCCCN[*:1])[C@H](O)[C@@H](O)[C@@H]1O)[*:2]; X4 = O=C(CCOC[C@H]1O[C@H](OCCN[*:1])[C@H](O)[C@@H](O)[C@@H]1O)[*:2]; Boc = CC(C)(C)OC(=O)*

Experiments:
[1] = Solubility of compound in water; type: physicochemical; conditions: buffer
[2] = Inhibition of amyloid beta (1 to 40) fibril formation assessed as fold increase in lag time for aggregate formation at 1:1 protein to compound ratio by thioflavin T fluorescence assay relative to untreated control
Outline: (§1)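 HFIP-pretreated synthetic Aβ1-40 (DMSO stock) was used at 20 μM with compound at 1:1 or 1:0.1 peptide:compound ratios. The mixture contained 10 μM ThT in 10 mM Tris/HCl, 100 mM NaCl, pH 7.4, with 2.5% DMSO final. Fluorescence (ex 440, em 485 nm) was followed over time on aliquots, 2–6 runs on different days. Lag extension was taken as t(+compound)/t(alone), and plateau reduction as a percent decrease versus peptide alone.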

[3] = Inhibition of amyloid beta (1 to 40) fibril formation at 1:1 protein to compound ratio by thioflavin T fluorescence assay relative to untreated control; conditions: concentration not given here; outline: as §1
[4] = target: T1, Islet amyloid polypeptide (Homo sapiens) (UniProt P10997); assay: Inhibition of IAPP fibril formation assessed as inhibition of aggregate formation at 1:10 protein to compound ratio by thioflavin T fluorescence assay relative to untreated control; conditions: concentration not given here
T1 sequence (whole entry): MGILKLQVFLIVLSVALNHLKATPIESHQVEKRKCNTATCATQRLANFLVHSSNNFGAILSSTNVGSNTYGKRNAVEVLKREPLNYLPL
Outline: (§2)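 IAPP was made synthetic with an amidated C-terminus, pretreated with HFIP, and taken up in DMSO. It was used at 5 μM with 10 μM ThT in 10 mM Tris/HCl, 100 mM NaCl, pH 7.4, with 2.5% DMSO final. Compound was added at a 1:10 peptide:compound ratio. Fluorescence was read over time (ex 440, em 485 nm), 2–6 runs on different days. Lag extension was calculated as t(+compound)/t(alone). Plateau reduction was (F − F+compound)/F × 100%.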

[5] = Inhibition of amyloid beta (1 to 40) fibril formation assessed as lag time for aggregate formation at 1:0.1 protein to compound ratio by thioflavin T fluorescence assay relative to untreated control; outline: as §1
[6] = Binding affinity to amyloid beta (1 to 40) at 1:20 protein to compound ratio after 2 weeks by STD-NMR spectroscopy
Outline: (§3)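 STD-NMR used diluted Aβ1-40 (30 μM) at a 1:20 peptide:compound ratio, followed over time. Buffer was 50 mM sodium phosphate, 150 mM NaCl, pH 7.0, 10% D2O. A cascade of Gaussian selective pulses (50 ms, B1 0.16 kHz, 2 s total) was applied alternately at -1 and +30 ppm.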

[7] = target: T1, Islet amyloid polypeptide (Homo sapiens); assay: Inhibition of IAPP fibril formation at 1:10 protein to compound ratio after 24 hrs by transmission electron microscopy analysis
Outline: (§4)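 IAPP and compound (1:10) were incubated under the ThT assay conditions: 10 mM Tris·HCl, 100 mM NaCl, pH 7.4. Aliquots were taken at 3 h and 24 h, adsorbed onto carbon-coated copper grids for 2 min, negatively stained, and imaged by transmission electron microscopy.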

[8] = Inhibition of amyloid beta (1 to 40) fibril formation assessed as appearance of spherical aggregates at 1:1 protein to compound ratio after 2 weeks by transmission electron microscopy analysis
Outline: (§5)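 Aβ1-40 and compound were incubated at a 1:1 ratio in 10 mM Tris·HCl, 100 mM NaCl, pH 7.4, under the ThT assay conditions. Aliquots were taken after 1 day, 2 days and 2 weeks. They were adsorbed onto carbon-coated grids for 2 min, negatively stained, and imaged by TEM.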

[9] = Binding affinity to amyloid beta (1 to 40) assessed as negative chemical shift at 1 mM by 2D NOESY spectroscopy analysis
Outline: (§6)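 Synthetic C-terminally amidated Aβ1-40 was studied by NMR in 50 mM sodium phosphate, 150 mM NaCl, pH 7.0, with 10% D2O. 2D NOESY spectra were recorded with a 0.2 s mixing time.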

[10] = Inhibition of amyloid beta (1 to 40) fibril formation assessed as appearance of spherical aggregates at 1:01 protein to compound ratio after 1 to 2 days by transmission electron microscopy analysis
[11] = target: T1, Islet amyloid polypeptide (Homo sapiens); assay: Inhibition of IAPP fibril formation assessed as fold increase in lag time for aggregate formation at 1:10 protein to compound ratio by thioflavin T fluorescence assay relative to untreated control; outline: as §2
[12] = Binding affinity to amyloid beta (1 to 40) assessed as negative chemical shift by NMR spectroscopy analysis; outline: as §6
[13] = Inhibition of amyloid beta (1 to 40) fibril formation assessed as appearance of spherical aggregates at 1:1 protein to compound ratio after 1 to 2 days by transmission electron microscopy analysis; outline: as §5
[14] = Binding affinity to amyloid beta (1 to 40) at 1:20 protein to compound ratio up to 1 hr by STD-NMR spectroscopy; outline: as §3
[15] = Inhibition of amyloid beta (1 to 40) fibril formation assessed as appearance of spherical aggregates at 1:01 protein to compound ratio after 2 weeks by transmission electron microscopy analysis
[16] = Inhibition of amyloid beta (1 to 40) fibril formation assessed as lag time for aggregate formation at 1:1 protein to compound ratio by thioflavin T fluorescence assay relative to untreated control; outline: as §1
[17] = Binding affinity to amyloid beta (1 to 40) at 1 mM by STD-NMR spectroscopy
Outline: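 1D saturation transfer difference NMR was run in 50 mM sodium phosphate, 150 mM NaCl, pH 7.0, 10% D2O. Compound was at 1 mM and Aβ1-40 at 0.25 mM. Saturation used a cascade of Gaussian selective pulses (50 ms each, B1 0.16 kHz) lasting 2 s in total, applied alternately at -1 and +30 ppm. Compound-alone spectra served as control.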

[18] = target: T1, Islet amyloid polypeptide (Homo sapiens); assay: Inhibition of IAPP fibril formation at 1:10 protein to compound ratio after 3 hrs by transmission electron microscopy analysis; outline: as §4

SMILES	solubility [1]	fold change (FC) [2]	inhibition [3]	inhibition [4]	TIME [5]	Activity [6]	inhibition [7]	inhibition [8]	Activity [9]	inhibition [10]	fold change (FC) [11]	Activity [12]	inhibition [13]	Activity [14]	inhibition [15]	TIME [16]	Activity [17]	inhibition [18]
COC(=O)[C@H](CC(C)C)NC(=O)[C@@H](NC(=O)CCOC[C@H]1O[C@H](OCCNC(=O)[C@@H](NC(=O)[C@H](C)NC(=O)OC(C)(C)C)C(C)C)[C@H](O)[C@@H](O)[C@@H]1O)C(C)C (Boc-AV[X4]VL-OMe)	soluble	3.4	22%															
COC(=O)[C@H](CC(C)C)NC(=O)[C@@H](NC(=O)CCOC[C@H]1O[C@@H](OCCCNC(=O)[C@@H](NC(=O)[C@H](C)NC(=O)OC(C)(C)C)C(C)C)[C@H](O)[C@@H](O)[C@@H]1O)C(C)C (Boc-AV[X1]VL-OMe)	soluble	3	52%	5%	26 h	Active	inactive	Active	Active	Active	1	inactive	Active	inactive	inactive	41 h	Active	inactive
COC(=O)[C@H](CC(C)C)NC(=O)[C@@H](NC(=O)CCOC[C@H]1O[C@H](OCCCNC(=O)[C@@H](NC(=O)[C@H](C)NC(=O)OC(C)(C)C)C(C)C)[C@H](O)[C@@H](O)[C@@H]1O)C(C)C (Boc-AV[X3]VL-OMe)	soluble	3.4	60%	9%							1							
COC(=O)[C@H](CC(C)C)NC(=O)[C@@H](NC(=O)CCOC[C@H]1O[C@@H](OCCNC(=O)[C@@H](NC(=O)[C@H](C)NC(=O)OC(C)(C)C)C(C)C)[C@H](O)[C@@H](O)[C@@H]1O)C(C)C (Boc-AV[X2]VL-OMe)	soluble	3.4	40%	1%							1							
